Source: ChEMBL document CHEMBL5257020, “Discovery of a 9-mer Cationic Peptide (LTX-315) as a Potential First in Class Oncolytic Peptide” (J Med Chem, 2016)
Where a SMILES comes first, the peptide text is derived from it. [ ]: non-standard residue; d: D form. ξ: configuration not given here. ξDip = NC(C(=O)O)C(c1ccccc1)c1ccccc1

Experiments:
[1] = Cytotoxicity against human HUVEC-C cells assessed as inhibition of cell proliferation incubated for 4 hrs by MTS assay; format: toxicity, cell-based
In short: (§1)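 Cells grown in RPMI-1640 with 2 mM L-glutamine and 10% FBS, plated, then held 24 h at 37 °C. Adherent lines washed once in FBS-free medium. Cells exposed 4 h at 37 °C, 5% CO2 in FBS-free medium to 10 concentrations (1/4 steps, 400 μM top). 1% Triton X-100 served as positive control. MTS/PMS added for 2 h, then OD 490 nm read. IC50 from semilog curves; three independent experiments, quadruplicate wells.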

BXPC-3 = assay: Cytotoxicity against human BXPC-3 cells assessed as inhibition of cell proliferation incubated for 4 hrs by MTS assay; format: functional, cell-based; conditions: BXPC-3, 4 h; in short: as §1
Ramos = assay: Cytotoxicity against human Ramos cells assessed as inhibition of cell proliferation incubated for 4 hrs by MTS assay; format: functional, cell-based; in short: as §1
786-0 = assay: Cytotoxicity against human 786-0 cells assessed as inhibition of cell proliferation incubated for 4 hrs by MTS assay; format: functional, cell-based; conditions: 786-0, 4 h; in short: as §1
U-937 = assay: Cytotoxicity against human U-937 cells assessed as inhibition of cell proliferation incubated for 4 hrs by MTS assay; format: functional, cell-based; conditions: U-937, 4 h; in short: as §1
A20 = assay: Cytotoxicity against mouse A20 lymphoma cells assessed as inhibition of cell proliferation incubated for 4 hrs by MTT assay; format: functional, cell-based; conditions: A20, 4 h
In short: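 Murine A20 cells cultured in RPMI-1640 with 2 mM L-glutamine, 1.5 g/L sodium bicarbonate, 4.5 g/L glucose, 10 mM HEPES, 1.0 mM sodium pyruvate, 0.05 mM 2-mercaptoethanol and 10% FBS, without antibiotics, at 37 °C, 5% CO2. IC50 from three or more independent measurements, given as mean ± SD.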

PC-3 = assay: Cytotoxicity against human PC-3 cells assessed as inhibition of cell proliferation incubated for 4 hrs by MTS assay; format: functional, cell-based; conditions: PC-3, 4 h; in short: as §1
IGROV-1 = assay: Cytotoxicity against human IGROV-1 cells assessed as inhibition of cell proliferation incubated for 4 hrs by MTS assay; format: functional, cell-based; conditions: IGROV-1, 4 h; in short: as §1
MCF7 [2] = assay: Cytotoxicity against human MCF7 cells transfected with MDR1 assessed as inhibition of cell proliferation incubated for 4 hrs by MTS assay; format: functional, cell-based; conditions: MCF7, 4 h; in short: as §1
HL-60 = assay: Cytotoxicity against human HL-60 cells assessed as inhibition of cell proliferation incubated for 4 hrs by MTS assay; format: functional, cell-based; conditions: HL-60, 4 h; in short: as §1
SK-OV-3 = assay: Cytotoxicity against human SK-OV-3 cells assessed as inhibition of cell proliferation incubated for 4 hrs by MTS assay; format: functional, cell-based; conditions: SK-OV-3, 4 h; in short: as §1
OVCAR-3 = assay: Cytotoxicity against human OVCAR-3 cells assessed as inhibition of cell proliferation incubated for 4 hrs by MTS assay; format: functional, cell-based; conditions: OVCAR-3, 4 h; in short: as §1
[3] = Cytotoxicity against mouse AT84 cells assessed as inhibition of cell proliferation incubated for 4 hrs by MTT assay; format: functional, cell-based; conditions: AT84, 4 h
T47D = assay: Cytotoxicity against human T47D cells assessed as inhibition of cell proliferation incubated for 4 hrs by MTS assay; format: functional, cell-based; in short: as §1
HCT-116 = assay: Cytotoxicity against human HCT-116 cells assessed as inhibition of cell proliferation incubated for 4 hrs by MTS assay; format: functional, cell-based; conditions: HCT-116, 4 h; in short: as §1
COLO 205 = assay: Cytotoxicity against human COLO 205 cells assessed as inhibition of cell proliferation incubated for 4 hrs by MTS assay; format: functional, cell-based; conditions: COLO 205, 4 h; in short: as §1
Malme-3M = assay: Cytotoxicity against human Malme-3M cells assessed as inhibition of cell proliferation incubated for 4 hrs by MTS assay; format: functional, cell-based; in short: as §1
MCF7 [4] = assay: Cytotoxicity against human MCF7 cells assessed as inhibition of cell proliferation incubated for 4 hrs by MTS assay; format: functional, cell-based; conditions: MCF7, 4 h; in short: as §1
[5] = Cytotoxicity against human MINO cells assessed as inhibition of cell proliferation incubated for 4 hrs by MTS assay; format: functional, cell-based; in short: as §1
K562 = assay: Cytotoxicity against human K562 cells assessed as inhibition of cell proliferation incubated for 4 hrs by MTS assay; format: functional, cell-based; conditions: K562, 4 h; in short: as §1
PANC-1 = assay: Cytotoxicity against human PANC-1 cells assessed as inhibition of cell proliferation incubated for 4 hrs by MTS assay; format: functional, cell-based; conditions: PANC-1, 4 h; in short: as §1
Calu-6 = assay: Cytotoxicity against human Calu-6 cells assessed as inhibition of cell proliferation incubated for 4 hrs by MTS assay; format: functional, cell-based; conditions: Calu-6, 4 h; in short: as §1
HT-29 = assay: Cytotoxicity against human HT-29 cells assessed as inhibition of cell proliferation incubated for 4 hrs by MTS assay; format: functional, cell-based; conditions: HT-29, 4 h; in short: as §1
[6] = Cytotoxicity against human IGROV(CDDP) cells assessed as inhibition of cell proliferation incubated for 4 hrs by MTS assay; format: functional, cell-based; in short: as §1
KARPAS-299 = assay: Cytotoxicity against human KARPAS-299 cells assessed as inhibition of cell proliferation incubated for 4 hrs by MTS assay; format: functional, cell-based; conditions: KARPAS-299, 4 h; in short: as §1
CCRF-CEM = assay: Cytotoxicity against human CCRF-CEM cells assessed as inhibition of cell proliferation incubated for 4 hrs by MTS assay; format: functional, cell-based; in short: as §1
DU-145 = assay: Cytotoxicity against human DU-145 cells assessed as inhibition of cell proliferation incubated for 4 hrs by MTS assay; format: functional, cell-based; conditions: DU-145, 4 h; in short: as §1
[7] = Cytotoxicity against human U-87 MG cells assessed as inhibition of cell proliferation incubated for 4 hrs by MTS assay; format: functional, cell-based, U-87MG ATCC; in short: as §1
CEM-VLB = assay: Cytotoxicity against human CCRF-CEM/VLB cells assessed as inhibition of cell proliferation incubated for 4 hrs by MTS assay; format: functional, cell-based; in short: as §1
[8] = Cytotoxicity against human MRC5 cells assessed as inhibition of cell proliferation incubated for 4 hrs by MTT assay; format: toxicity, cell-based
In short: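 MRC-5 human embryonic lung fibroblasts cultured in MEM with 2 mM L-glutamine and 10% FBS, without antibiotics, at 37 °C in humidified 5% CO2. Cultures were tested for mycoplasma. IC50 from three or more independent measurements, given as mean ± SD.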

Toledo = assay: Cytotoxicity against human Toledo cells assessed as inhibition of cell proliferation incubated for 4 hrs by MTS assay; format: functional, cell-based; in short: as §1
A549 = assay: Cytotoxicity against human A549 cells assessed as inhibition of cell proliferation incubated for 4 hrs by MTS assay; format: functional, cell-based; conditions: A549, 4 h; in short: as §1
HCT-15 = assay: Cytotoxicity against human HCT-15 cells assessed as inhibition of cell proliferation incubated for 4 hrs by MTS assay; format: functional, cell-based; conditions: HCT-15, 4 h; in short: as §1
NAMALVA = assay: Cytotoxicity against human NAMALVA cells assessed as inhibition of cell proliferation incubated for 4 hrs by MTS assay; format: functional, cell-based; in short: as §1
SK-N-AS = assay: Cytotoxicity against human SK-N-AS cells assessed as inhibition of cell proliferation incubated for 4 hrs by MTS assay; format: functional, cell-based; in short: as §1
NCI-H460 = assay: Cytotoxicity against human NCI-H460 cells assessed as inhibition of cell proliferation incubated for 4 hrs by MTS assay; format: functional, cell-based; conditions: NCI-H460, 4 h; in short: as §1
SU-DHL-1 = assay: Cytotoxicity against human SU-DHL-1 cells assessed as inhibition of cell proliferation incubated for 4 hrs by MTS assay; format: functional, cell-based; conditions: SU-DHL-1, 4 h; in short: as §1
Daudi = assay: Cytotoxicity against human Daudi cells assessed as inhibition of cell proliferation incubated for 4 hrs by MTS assay; format: functional, cell-based; in short: as §1
HL60/ADR = assay: Cytotoxicity against human HL60/ADR cells assessed as inhibition of cell proliferation incubated for 4 hrs by MTS assay; format: functional, cell-based; in short: as §1

Compound NCCCC[C@H](NC(=O)[C@H](Cc1c[nH]c2ccccc12)NC(=O)[C@H](CCCCN)NC(=O)[C@H](CCCCN)NC(=O)C(NC(=O)[C@H](Cc1c[nH]c2ccccc12)NC(=O)[C@H](CCCCN)NC(=O)[C@H](CCCCN)NC(=O)[C@@H](N)Cc1c[nH]c2ccccc12)C(c1ccccc1)c1ccccc1)C(N)=O (some centres undefined) (H-WKKW[ξDip]KKWK-NH2) has an IC50 at 4 h [1] of 55.5 µM, an IC50 (BXPC-3) of 17.9 µM and an IC50 (Ramos) of 5.4 µM. The IC50 (786-0) was 19.2 µM, the IC50 (U-937) was 5.3 µM and the IC50 (A20) was 16 µM. It also gave an IC50 (PC-3) of 14.1 µM, an IC50 (IGROV-1) of 19.6 µM and an IC50 (MCF7 [2]) of 11 µM. The IC50 (HL-60) was 8 µM, the IC50 (SK-OV-3) was 18.1 µM and the IC50 (OVCAR-3) was 13.9 µM. It also gave an IC50 [3] of 21 µM, an IC50 (T47D) of 4.8 µM and an IC50 (HCT-116) of 10.3 µM. For the same compound, the IC50 (COLO 205) was 8.7 µM, the IC50 (Malme-3M) was 12.4 µM and the IC50 (MCF7 [4]) was 8.9 µM. It also gave an IC50 [5] of 9.5 µM, an IC50 (K562) of 8.2 µM and an IC50 (PANC-1) of 17.1 µM. It also gave an IC50 (Calu-6) of 6.9 µM, an IC50 (HT-29) of 11 µM and an IC50 [6] of 6.4 µM. For the same compound, the IC50 (KARPAS-299) was 11.6 µM, the IC50 (CCRF-CEM) was 7.8 µM and the IC50 (DU-145) was 12.4 µM. It also gave an IC50 [7] of 17.3 µM, an IC50 (CEM-VLB) of 5.3 µM and an IC50 at 4 h [8] of 122 µM. The IC50 (Toledo) was 7.7 µM, the IC50 (A549) was 10.4 µM and the IC50 (HCT-15) was 12 µM. The IC50 (NAMALVA) was 7.1 µM, the IC50 (SK-N-AS) was 10.4 µM and the IC50 (NCI-H460) was 9 µM. The IC50 (SU-DHL-1) was 7.3 µM, the IC50 (Daudi) was 8.1 µM and the IC50 (HL60/ADR) was 10.5 µM.
